Assay outcomes deposited in PubChem by Sanford-Burnham Center for Chemical Genomics.
CCR6 antagonist = CCR6 receptor antagonists, primary screen, cell-based, CHO-K1, luminescence, beta-arrestin, uHTS. inhibition, % at 20 µM. AID 493098, 2011. CHO-K1 CCR6 PathHunter beta-arrestin, CCL20-stimulated. actives 0.49% (n = 340,000). C-C chemokine receptor type 6 (Homo sapiens), P51684;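 active means compounds whose inhibition of the agonist-driven luminescence signal at 20 µM reaches about 50%, limit read from the data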;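 further: cells stimulated with CCL20 at 14 nM final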
EBI2 block = EBI2 receptor antagonists, beta-arrestin recruitment, primary screen, cell-based, luminescence, 7a,25-OHC stimulation, uHTS | G-protein coupled receptor 183 (Homo sapiens), P32249 | 7a,25-OHC stimulated | inhibition, % at 5 µM | actives 0.81% (n = 360,000) | AID 651636, 2012; in the data active means inhibition above about 38%;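 further: enzyme fragment complementation signal reports receptor beta-arrestin coupling in cells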
APJ antagonist = antagonists of human apelin receptor APJ, primary screen, CHO-K1 cells, beta-arrestin complementation, luminescence; AID 2521, 2010; actives 0.32% (n = 330,000); inhibition, % at 20 µM;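 active means inhibition above about 40% at 20 µM, limit read from the data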;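 further: cells challenged with 10 nM apelin-13 agonist together with compound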
Target sequence (P35414 whole entry, looked up): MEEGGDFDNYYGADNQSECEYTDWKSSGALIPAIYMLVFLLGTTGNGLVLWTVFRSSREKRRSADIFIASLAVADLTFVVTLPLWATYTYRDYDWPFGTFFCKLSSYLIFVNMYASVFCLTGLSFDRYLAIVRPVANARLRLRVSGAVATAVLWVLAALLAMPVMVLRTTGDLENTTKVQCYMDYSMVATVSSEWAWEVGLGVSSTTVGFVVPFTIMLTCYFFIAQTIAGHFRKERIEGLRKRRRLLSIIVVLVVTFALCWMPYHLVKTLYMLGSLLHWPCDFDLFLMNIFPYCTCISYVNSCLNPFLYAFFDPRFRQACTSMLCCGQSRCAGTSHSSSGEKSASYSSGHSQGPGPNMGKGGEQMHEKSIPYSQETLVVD
CXCR6 block = CXCR6 receptor inhibitors, primary screen, cell-based, beta-arrestin, luminescence, CHO-K1 PathHunter, 1536-well; C-X-C chemokine receptor type 6 (Homo sapiens), O00574; inhibition, % at 20 µM; actives 0.36% (n = 360,000); AID 602244, 2012; in the data active means inhibition above about 34%, passing the limit was not always enough;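 further: antagonist mode with CXCL16 agonist at 10 nM final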
APJ ag = agonists of human apelin receptor APJ, primary screen, CHO-K1 cells, PathHunter beta-arrestin, luminescence | actives 0.11% (n = 330,000) | 0% DMSO wells, 100% apelin | activation, % at 20 µM;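 active means activation more than six SD over the plate average, tested at 20 µM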
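Test system – PathHunter CHO-K1 APJ (AGTRL-1) beta-arrestin reporter cells · Input – 1000 cells/well · Compound – single test compound dose, 20 µM final, 1% DMSO · Times – compound stimulation 90 min at 25 °C, detection 60 min · Technique – beta-gal luminescence · Read-out basis – APJ–arrestin association signal · Control set – negative DMSO alone, positive Apelin-13 at 10 nM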
EBI2 antag conf = EBI2 antagonist hit retest, beta-arrestin, confirmation, cell-based, single concentration, luminescence, 7a,25-OHC stimulation; shares compounds with EBI2 block; 7a,25-OHC antagonism; inhibition, % at 5 µM; actives 29% (n = 2,400);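 active means inhibition of at least 50%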
EBI2 ag = EBI2 agonist activity of antagonist hits, confirmation, counter-screen for EBI2 antagonist project, cell-based, single concentration, agonist mode, luminescence; EBI2-expressing cells, 60 min; 0% vehicle, 100% 7α,25-dihydroxycholesterol control; 2,400 tested, under 10 active; activation, % at 5 µM; shares compounds with EBI2 block;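 active means activation of at least 50%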
bGal counter = E. coli beta-galactosidase enzyme inhibition, confirmation, counter-screen for EBI2 antagonist project, biochemical, luminescence, single concentration; shares compounds with EBI2 block; purified beta-galactosidase, luminescent Galacton Star, 15 min; inhibition, % at 5 µM; actives 1% (n = 2,400); AID 652176, 2013;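 active means replicate-average signal at least 3 plate SD below neutral wells, shown as high inhibition, flagging enzyme-inhibiting false positives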;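 further: higher means stronger loss of beta-gal luminescence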
A number is an active result. Shown are actives, neighbours in structure and some others; about 1.5% of the full set was active somewhere.

`Cc1ccc(C)c(S(=O)(=O)N2CCN(C(=O)CNC(=O)c3ccc4ccccc4c3)CC2)c1` gave CCR6 antagonist inactive, EBI2 block 62.8, APJ antagonist inactive, CXCR6 block inactive, APJ ag inactive, EBI2 antag conf inactive, EBI2 ag inactive and bGal counter inactive.
For COC(=O)[C@]12CCCCC=C1N(CCc1ccc(OC)c(OC)c1)C(=O)[C@H](CC(=O)NCCCN1CCCC1=O)C2 the results were EBI2 block inactive.
For Cc1ccc(NC(=O)COC(=O)c2ccc(CN3CCCC3=O)cc2)cc1C the results were CCR6 antagonist inactive, EBI2 block inactive, APJ antagonist inactive, CXCR6 block inactive and APJ ag inactive.
For O=C(Nc1ccc(Cl)cc1)N1CCC(c2ccccc2)C1 (stereo not given) the results were CCR6 antagonist inactive, EBI2 block 86.8, APJ antagonist inactive, CXCR6 block inactive, APJ ag inactive, EBI2 antag conf 54.9, EBI2 ag inactive and bGal counter inactive.
`CCOC(=O)N1CCN(S(=O)(=O)/C=C/c2ccccc2)CC1` gave CCR6 antagonist inactive, EBI2 block inactive, APJ antagonist inactive, CXCR6 block inactive and APJ ag inactive.
Cc1ccc(CNC(=O)c2ccc(-n3cccc3)cc2)cc1 was read as CCR6 antagonist inactive, EBI2 block 47.5, CXCR6 block inactive, EBI2 antag conf inactive, EBI2 ag inactive and bGal counter inactive.
O=C(c1ccco1)N(Cc1cccc(Cl)c1)C1CCS(=O)(=O)C1 (stereo not given) was read as CCR6 antagonist inactive, EBI2 block inactive, APJ antagonist inactive, CXCR6 block inactive and APJ ag inactive.
COc1ccc([C@H]2CC(=O)C=C(c3ccc(OC)c(OC)c3)C2)cc1 was read as CCR6 antagonist inactive, EBI2 block 46.0, APJ antagonist inactive, CXCR6 block inactive, APJ ag inactive, EBI2 antag conf inactive, EBI2 ag inactive and bGal counter inactive.
For CCC(=O)c1ccc(OCC(O)CN2CCN(C(c3ccccc3)c3ccccc3)CC2)cc1 (stereo not given) the results were CCR6 antagonist inactive, EBI2 block 75, APJ antagonist inactive, CXCR6 block inactive, APJ ag inactive, EBI2 antag conf inactive, EBI2 ag inactive and bGal counter inactive.
For Cc1c(C(=O)NCCNc2ncc(C(F)(F)F)cc2Cl)cccc1[N+](=O)[O-] the results were CCR6 antagonist inactive, EBI2 block inactive, APJ antagonist inactive, CXCR6 block inactive and APJ ag inactive.
For CCOc1ccc(NC(=S)N(CCOC)C(C)c2ccco2)cc1 (stereo not given) the results were CCR6 antagonist inactive, EBI2 block 54.8, APJ antagonist inactive, CXCR6 block inactive, APJ ag inactive, EBI2 antag conf inactive, EBI2 ag inactive and bGal counter inactive.
For CCOC(=O)C1CCN(C(=O)/C=C/c2ccc3c(c2)OCO3)CC1 the results were CCR6 antagonist inactive, EBI2 block 56, APJ antagonist inactive, CXCR6 block inactive, APJ ag inactive, EBI2 antag conf inactive, EBI2 ag inactive and bGal counter inactive.
Screening COC(=O)c1ccc(CSc2nnc(Nc3ccc(C)cc3)s2)o1 returned CCR6 antagonist inactive, EBI2 block 38, APJ antagonist inactive, CXCR6 block inactive, APJ ag inactive, EBI2 antag conf inactive, EBI2 ag inactive and bGal counter inactive.
For COc1ccc(-c2noc3c2-c2nc(-c4c(F)cccc4F)sc2CC3)cc1 the results were CCR6 antagonist inactive, EBI2 block inactive, APJ antagonist inactive, CXCR6 block inactive and APJ ag inactive.
`COc1ccc2c(c1)oc1c(SCc3nc4ccccc4[nH]3)nc(C)nc12` gave CCR6 antagonist inactive, EBI2 block 77.7, APJ antagonist inactive, CXCR6 block inactive, APJ ag inactive, EBI2 antag conf 50.8, EBI2 ag inactive and bGal counter inactive.
Screening COCCNC(=O)c1cc2c(c(-c3cccc(C#Cc4ccc(OC)c(OC)c4)c3)n1)[C@@H](CCO)N(S(=O)C(C)(C)C)C2 (stereo not given in full) returned EBI2 block inactive and CXCR6 block inactive.
Screening CCn1c(CNC(=O)c2ccccc2Br)nnc1SCC(=O)Nc1nncs1 returned CCR6 antagonist inactive, EBI2 block inactive, APJ antagonist inactive, CXCR6 block inactive and APJ ag inactive.
Screening O=C(c1cc2ccccc2o1)N1CCN(S(=O)(=O)/C=C/c2ccccc2)CC1 returned CCR6 antagonist inactive, EBI2 block 91.5, APJ antagonist inactive, CXCR6 block inactive, APJ ag inactive, EBI2 antag conf 85.9, EBI2 ag inactive and bGal counter inactive.
For Cc1cccc(C(=O)OCC(=O)N(C)c2ccccc2)c1C the results were CCR6 antagonist inactive, EBI2 block inactive, APJ antagonist inactive, CXCR6 block inactive and APJ ag inactive.
Screening CCCCC1CC2=C(C(=O)OC(C)(C)O2)C(c2cccc3ccccc23)O1 (stereo not given) returned EBI2 block inactive and CXCR6 block inactive.
For CCOC(=O)C1CCN(C(=O)c2cc3ccc(OC)cc3[nH]2)CC1 the results were CCR6 antagonist inactive, EBI2 block 38, APJ antagonist inactive, CXCR6 block inactive, APJ ag inactive, EBI2 antag conf inactive, EBI2 ag inactive and bGal counter inactive.
Screening COc1ccc(CCC(=O)N2CCN(S(=O)(=O)c3ccc(OC)c([N+](=O)[O-])c3)CC2)cc1 returned EBI2 block 54.5, CXCR6 block inactive, EBI2 antag conf inactive, EBI2 ag inactive and bGal counter inactive.
Screening CN1C(=O)CC(=O)N(C)c2cc(S(=O)(=O)N(C)Cc3ccccc3)ccc21 returned CCR6 antagonist inactive, EBI2 block inactive, APJ antagonist inactive, CXCR6 block inactive and APJ ag inactive.
